The subject of experiment [1] is Rattus norvegicus. Nature of the experiment: Antihyperlipidemic activity in Charles-Foster rat assessed as reversal of triton-induced increase in plasma triglyceride level at 100 mg/kg, po after 18 hrs relative to triton-treated control. It is filed as functional. An outline of the steps: (§1)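 Male adult Charles Foster rats (200-225 g), 6 per group; triton WR-1339 400 mg/kg i.p. plus oral test agent in 0.2% gum acacia suspension, given together, diet withdrawn. After 18 h, retro-orbital EDTA blood was centrifuged 2500 g, 4 °C, 10 min; plasma was diluted 1:3 in saline and TC, PL and TG were assayed enzymatically (mg/dl). Mean ± SD; Student's t-test.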

Experiment [2] deals with Rattus norvegicus. The experiment can be described thus: Antihyperlipidemic activity in Charles-Foster rat assessed as post heparin lipolytic activity at 100 mg/kg, po after 18 hrs by spectrophotometric analysis relative to control. In kind it is functional. An outline of the steps:
(§2)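 Male adult Charles Foster rats (200-225 g), 6 per group. Triton WR-1339 400 mg/kg i.p.; test agent 100 mg/kg p.o. as gum acacia (0.2% w/v) suspension in water, given simultaneously, diet withdrawn; vehicle to control and triton groups. At 18 h under thiopentone (50 mg/kg), retro-orbital blood collected into EDTA and plasma separated. Post-heparin lipolytic activity read spectrophotometrically as nmol free fatty acid/h/ml plasma; mean ± SD; Student's t-test.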

The subject of experiment [3] is Rattus norvegicus. Nature of the experiment: Antihyperlipidemic activity in Charles-Foster rat assessed as reversal of triton-induced increase in plasma phospholipid level at 100 mg/kg, po after 18 hrs relative to triton-treated control. It is filed as functional. In outline:
as §1

Experiment [4] has as its system Rattus norvegicus. Nature of the experiment: Antihyperlipidemic activity in Charles-Foster rat assessed as reversal of triton-induced increase in plasma phospholipid level at 100 mg/kg, po after 18 hrs relative to control. It is filed as functional. An outline of the steps: as §1
Experiment [5] concerns Rattus norvegicus. Nature of the experiment: Antihyperlipidemic activity in Charles-Foster rat assessed as post heparin lipolytic activity at 100 mg/kg, po after 18 hrs by spectrophotometric analysis relative to triton-treated control. It is filed as functional. In outline:
as §2

Experiment [6] relates to Rattus norvegicus. The experiment can be described thus: Antihyperlipidemic activity in Charles-Foster rat assessed as reversal of triton-induced increase in plasma triglyceride level at 100 mg/kg, po after 18 hrs relative to control. In kind it is functional. An outline of the steps: as §1
Experiment [7] has as its system Rattus norvegicus. Nature of the experiment: Antihyperlipidemic activity in Charles-Foster rat assessed as reversal of triton-induced increase in plasma total cholesterol level at 100 mg/kg, po after 18 hrs relative to control. It is filed as functional. In outline: as §1
The test system of experiment [8] is Rattus norvegicus. Nature of the experiment: Antihyperlipidemic activity in Charles-Foster rat assessed as reversal of triton-induced increase in plasma total cholesterol level at 100 mg/kg, po after 18 hrs relative to triton-treated control. It is filed as functional. In outline: as §1
A short description of experiment [9]: Antioxidant activity assessed as inhibition of hydroxyl radical generation at 200 ug/mL after 90 mins by spectrophotometric analysis relative to control. It is filed as functional. An outline of the steps: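 Hydroxyl radicals were generated non-enzymically from deoxyribose (2.8 mM), FeSO4 (2 mM), sodium ascorbate (2.0 mM) and H2O2 (2.8 mM) in KH2PO4 buffer pH 7.4, 2.5 mL final, with or without agent at 200 µg/ml, for 90 min at 37 °C. MDA was read spectrophotometrically by the thiobarbituric acid method against reference samples and reagent blanks.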

The nature of experiment [10]: Antioxidant activity assessed as inhibition of microsomal lipid peroxidation at 200 ug/mL by spectrophotometric analysis relative to control. In kind it is functional.
Experiment [11] has as its system Rattus norvegicus. The experiment can be described thus: Antihyperlipidemic activity in triton-induced Charles-Foster rat assessed as increase in plasma lecithin cholesterol acyltransferase activity at 100 mg/kg, po after 18 hrs by colorimetric assay. It is filed as functional, organism-based. Details: dose 100 mg/kg.

The structures appear in SMILES notation. Active and inactive are the calls of the source. The calls are words filed in the database; no cut-off is given here.

On to `CCc1cc(C(c2c[nH]c3ccccc23)c2c[nH]c3ccccc23)cc2cc(C(=O)c3ccc(Cl)cc3)oc12`, for which the Activity in experiment [1] was -21%; in [2], 15.05 nmol/h/mL; in experiment [3] it was -21%; in experiment [4] it was 163.43 mg/dL; in experiment [5] it was 14%; in [6] it was 170.72 mg/dL. Moreover, the Activity was 147.36 mg/dL in experiment [7] and -20% in experiment [8].

On to `OC[C@@H](O)[C@@H](O)[C@H](O)[C@H](O)CO`, for which the inhibition (in general, the change of the read-out against control, counted positive when it falls) in experiment [9] worked out at 49%; in [10] it was 52%.

In the case of `COc1ccc(C(=O)c2cc3cc(C(c4c[nH]c5ccccc45)c4c[nH]c5ccccc45)cc(C(C)(C)C)c3o2)cc1`, the Activity in experiment [1] was -8%; in experiment [2], 13.73 nmol/h/mL; in [3] it was -8%; in experiment [4], 190.32 mg/dL; in experiment [5] it was 4%; in [6], 198.82 mg/dL. Further, the Activity in experiment [7] was 171.31 mg/dL; in experiment [8], -7%.

For the molecule `CC(C)(C)c1cc(C(c2c[nH]c3ccccc23)c2c[nH]c3ccccc23)cc2cc(C(=O)c3ccc(Cl)cc3)oc12`, the Activity in [1] is -10%; in experiment [2] it was 14.37 nmol/h/mL; in experiment [3] it was -9%; in [4] it was 187.91 mg/dL; in experiment [5] it was 9%; in [6], 194.49 mg/dL. For the same molecule, the Activity is 165.78 mg/dL in experiment [7] and -10% in experiment [8].

For the molecule `Cc1c(C)c2c(c(C)c1O)CC[C@@](C)(CCC[C@H](C)CCC[C@H](C)CCCC(C)C)O2`, the inhibition in [9] stood at 49%; in experiment [10] it was 52%.

Take `Cc1cc(C(c2c[nH]c3ccccc23)c2c[nH]c3ccccc23)cc2cc(C(=O)c3ccc(C#N)cc3)oc12`: the Activity in [1] is -7%; in [2], 13.87 nmol/h/mL; in experiment [3], -8%; in experiment [4] it was 190.11 mg/dL; in [5], 5%; in experiment [6], 200.98 mg/dL. In addition, the Activity in [7] is 171.25 mg/dL; in experiment [8] it was -7%.

In the case of `CCCc1cc(C(c2c[nH]c3ccc(O)cc23)c2c[nH]c3ccc(O)cc23)cc2cc(C(=O)c3ccc(OC)cc3)oc12`, the Activity in [1] is -20%; in experiment [2] it was 15.19 nmol/h/mL; in experiment [3] it was -22%; in experiment [4], 161.36 mg/dL; in [5], 15%; in [6], 172.88 mg/dL. In addition, the Activity in experiment [7] was 143.68 mg/dL; in [8], -22%.

Take `COc1ccc(C(=O)c2cc3cc(C(c4c[nH]c5ccccc45)c4c[nH]c5ccccc45)cc(C(C)C)c3o2)cc1`: the Activity in experiment [1] is -16%; in experiment [2], 14.79 nmol/h/mL; in experiment [3], -15%; in [4], 175.84 mg/dL; in [5], 12%; in experiment [6], 181.53 mg/dL. Further, the Activity in experiment [7] is 152.89 mg/dL; in experiment [8], -17%.

As to `COc1ccc(C(=O)c2cc3cc(C(c4c[nH]c5ccc([N+](=O)[O-])cc45)c4c[nH]c5ccc([N+](=O)[O-])cc45)cc(C(C)C)c3o2)cc1`, the Activity in experiment [1] is -10%; in [2] it was 13.75 nmol/h/mL; in experiment [3], -10%; in [4], 186.19 mg/dL; in experiment [5], 4%; in [6], 193.81 mg/dL. Also, the Activity in [7] is 167.63 mg/dL; in experiment [8], -9%.

As to `CC(C)c1cc(C(c2c[nH]c3ccccc23)c2c[nH]c3ccccc23)cc2cc(C(=O)c3ccc(Cl)cc3)oc12`, the Activity in experiment [1] is -10%; in [2], 13.77 nmol/h/mL; in experiment [3], -10%; in [4], 186.19 mg/dL; in experiment [5], 4%; in experiment [6] it was 194.4 mg/dL. Also, the Activity is 162.1 mg/dL in [7] and -12% in experiment [8].

On to `COc1ccc(C(=O)c2cc3cc(C(c4c[nH]c5ccc(OC)cc45)c4c[nH]c5ccc(OC)cc45)cc(Cl)c3o2)cc1`, for which the Activity is -22% in experiment [1]; 15.19 nmol/h/mL in experiment [2]; -20% in [3]; 165.5 mg/dL in experiment [4]; 15% in [5]; 168.56 mg/dL in experiment [6]. The Activity in experiment [7] is 145.52 mg/dL; in [8] it was -21%.

Regarding `Cc1ccc(C)c(OCCCC(C)(C)C(=O)O)c1` [GEMFIBROZIL], the Activity in [1] was -34%; in [2] it was 15.85 nmol/h/mL; in [3], -35%; in [4] it was 134.47 mg/dL; in experiment [5], 20%; in [6], 142.63 mg/dL. Also, the figures for the Activity in [7] and in experiment [8] were 121.57 mg/dL and -34%, respectively. In addition, the outcome in experiment [11] was Active.

With `CCc1cc(C(c2c[nH]c3ccccc23)c2c[nH]c3ccccc23)cc2cc(C(=O)c3ccc(OC)cc3)oc12`, the Activity was -9% in experiment [1]; 14.26 nmol/h/mL in experiment [2]; -8% in experiment [3]; 190.32 mg/dL in experiment [4]; 8% in [5]; 196.66 mg/dL in [6]. Further, the Activity was 169.47 mg/dL in experiment [7] and -8% in experiment [8].

Take `COc1ccc(C(=O)c2cc3cc(C(c4c[nH]c5ccccc45)c4c[nH]c5ccccc45)cc(C)c3o2)cc1`: the Activity was -10% in experiment [1]; 13.71 nmol/h/mL in experiment [2]; -11% in [3]; 184.12 mg/dL in experiment [4]; 4% in [5]; 194.49 mg/dL in [6]. Moreover, the Activity is 162.1 mg/dL in experiment [7] and -12% in experiment [8].

For the molecule `Cc1cc(C(c2c[nH]c3ccccc23)c2c[nH]c3ccccc23)cc2cc(C(=O)c3ccc(Cl)cc3)oc12`, the Activity in experiment [1] was -11%; in experiment [2] it was 14.39 nmol/h/mL; in [3], -10%; in experiment [4], 186.19 mg/dL; in experiment [5], 9%; in [6], 192.33 mg/dL. Moreover, the Activity in experiment [7] was 163.94 mg/dL; in experiment [8] it was -11%.

In the case of `Cc1ccc(C(=O)c2cc3cc(C(c4c[nH]c5ccccc45)c4c[nH]c5ccccc45)cc(C)c3o2)cc1`, the Activity is -9% in [1]; 14.26 nmol/h/mL in experiment [2]; -8% in experiment [3]; 190.32 mg/dL in experiment [4]; 8% in experiment [5]; 196.66 mg/dL in experiment [6]. Besides, the Activity in experiment [7] was 169.47 mg/dL; in experiment [8] it was -8%.

With `CCc1cc(C(c2c[nH]c3ccc([N+](=O)[O-])cc23)c2c[nH]c3ccc([N+](=O)[O-])cc23)cc2cc(C(=O)c3ccc(OC)cc3)oc12`, the Activity in [1] is -4%; in experiment [2], 13.47 nmol/h/mL; in [3] it was -6%; in experiment [4] it was 194.46 mg/dL; in experiment [5], 2%; in experiment [6], 207.46 mg/dL. The Activity is 176.84 mg/dL in experiment [7] and -4% in [8].

`CC(C)c1cc(C(c2c[nH]c3ccccc23)c2c[nH]c3ccccc23)cc2cc(C(=O)c3ccc(C#N)cc3)oc12`: the Activity is -10% in experiment [1]; 13.75 nmol/h/mL in experiment [2]; -10% in experiment [3]; 186.19 mg/dL in experiment [4]; 4% in [5]; 193.81 mg/dL in experiment [6]. Moreover, the Activity is 167.63 mg/dL in experiment [7] and -9% in experiment [8].

For the origin of these results see ChEMBL document CHEMBL2424556, “Hybrid benzofuran-bisindole derivatives: new prototypes with promising anti-hyperlipidemic activities” (2013).
